Blank lines part the entries; values can stand above or below the compound they belong to. Calls of active or inactive are those of the source. The calls are words filed in the database; no cut-off is given here.
Legend:
[1] = (§1) Displacement of [125I]-Tyr6, His5 from human LHRH1 receptor expressed in HEK 293 cells after 16 to 19 hrs by gamma counter; format: cell-based; conditions: hek293
How it was run: (§2)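 Competition binding on membranes from HEK 293 cells stably expressing human LHRH-I receptor, in HEPES buffer with CaCl2, MgCl2 and 0.5% BSA, pH 7.4. Radioligand was 120,000–240,000 cpm [125I-Tyr6,His5]LHRH with rising peptide concentrations, 16–19 h at 4 °C. Samples were filtered on PEI-soaked GF/C and gamma counted. Data were fitted to a one-site model by nonlinear regression; 3–4 experiments.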

HEK293 = test: as §1; format: cell-based; how it was run: as §2
[2] = Metabolic stability in mouse renal epithelial cell membranes assessed as compound remaining at 10 nM measured at 30 mins; format: ADME, cell-based; conditions: for remaining at 0.5 h, 0.01 µM: renal epithelial cell membranes, read-out: Stability
How it was run: (§3)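 Mouse kidney membranes (100,000 × g pellet) in 20 mM phosphate/100 mM NaCl, pH 7.4, at 4 mg/ml protein, incubated with 10 nM peptide at 37 °C with shaking. Sampling at 0, 30, 60 and 120 min was stopped with acetonitrile. LC-MS/MS (MRM) peak areas are expressed relative to t = 0 (100%).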

[3] = Analytical recovery in overnight fasted C57BL/6N mouse plasma assessed as compound recovered at 5 ng/mL, ip
Mus musculus [4] = test: Agonist activity at LHRH1 receptor in C57BL/6N mouse assessed as release of testosterone in plasma at 100 ug/kg, ip; format: functional, organism-based
How it was run: (§4)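 Male C57BL/6N mice were pretreated i.p. with saline. After 15 min, peptide was given i.p. at 1 or 100 µg kg-1 (n = 5). Plasma testosterone was measured by LC-MS/MS with a dexamethasone internal standard.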

[5] = Metabolic stability in mouse renal epithelial cell membranes assessed as compound remaining at 10 nM measured at 120 mins; format: ADME, cell-based; conditions: read-out: Stability; how it was run: as §3
[6] = AUC in overnight fasted C57BL/6N mouse at 1 mg/kg, ip; format: ADME, organism-based; parameters: dose 1 mg/kg, route intraperitoneal; conditions: plasma
How it was run: (§5)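 Male C57BL/6 mice, fasted 12 h overnight, given 1 mg kg-1 i.p. in saline. Blood was taken by cardiac puncture under isoflurane at 1, 2, 4 and 6 h post-dose (n = 5). Plasma was deproteinized and peptide was quantified by LC-MS/MS (MRM) against an internal standard using nine-point calibration curves. Parameters were derived from the plasma concentration–time data.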

[7] = Metabolic stability in overnight fasted C57BL/6N mouse plasma assessed as compound remaining at 50 ng/mL, ip; format: ADME, cell-free; conditions: read-out: Stability
How it was run: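 Recovery of spiked peptide from mouse plasma at 5 and 50 ng/mL. Plasma was extracted by protein precipitation and analysed by LC-MS/MS with an internal standard.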

Plasma = test: Metabolic stability in overnight fasted C57BL/6N mouse plasma at 1 mg/kg, ip; format: ADME, organism-based; parameters: dose 1 mg/kg, route intraperitoneal; conditions: in vivo
How it was run: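 Plasma peptide stability in vivo: fasted male C57BL/6 mice received 1 mg kg-1 i.p. in saline. Cardiac-puncture plasma was collected at 1, 2, 4 and 6 h (n = 5). Peptide was measured by LC-MS/MS after protein precipitation.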

[8] = Drug excretion in overnight fasted C57BL/6N mouse assessed as elimination rate constant at 1 mg/kg, ip; format: ADME, organism-based; parameters: dose 1 mg/kg, route intraperitoneal; conditions: in vivo, read-out: Drug excretion (converted); how it was run: as §5
[9] = Tmax in overnight fasted C57BL/6N mouse at 1 mg/kg, ip; format: ADME, organism-based; parameters: dose 1 mg/kg, route intraperitoneal; conditions: in vivo; how it was run: as §5
[10] = Half life in overnight fasted C57BL/6N mouse at 1 mg/kg, ip; format: ADME, organism-based; parameters: dose 1 mg/kg, route intraperitoneal; conditions: in vivo; how it was run: as §5
[11] = Cmax in overnight fasted C57BL/6N mouse at 1 mg/kg, ip; format: ADME, organism-based; parameters: dose 1 mg/kg, route intraperitoneal; conditions: in vivo; how it was run: as §5
Mus musculus [12] = test: Agonist activity at LHRH1 receptor in C57BL/6N mouse assessed as release of testosterone in plasma at 100 ug/kg, ip in presence of cetrorelix; format: functional, organism-based
How it was run: (§6)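 Male C57BL/6N mice first received cetrorelix 1 mg kg-1 i.p. After 15 min, peptide was given i.p. at 1 or 100 µg kg-1 (n = 5). Plasma testosterone was quantified by LC-MS/MS with a dexamethasone internal standard.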

Mus musculus [13] = test: Agonist activity at LHRH1 receptor in C57BL/6N mouse assessed as testosterone AUC (1 to 6 hrs) at 1 mg/kg, ip; format: functional; conditions: route intraperitoneal
How it was run: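 Male C57BL/6N mice were dosed 1 mg kg-1 i.p. with saline vehicle controls (n = 5). Cardiac-puncture plasma was taken at 1, 2, 4 and 6 h. Testosterone was quantified by LC-MS/MS with a dexamethasone internal standard, calibrated 0.05–100 ng mL-1. AUC was computed over 1–6 h; mean ± SD.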

Mus musculus [14] = test: Agonist activity at LHRH1 receptor in C57BL/6N mouse assessed as release of testosterone in plasma at 1 ug/kg, ip; format: functional, organism-based; how it was run: as §4
Mus musculus [15] = test: Agonist activity at LHRH1 receptor in C57BL/6N mouse assessed as release of testosterone in plasma at 1 ug/kg, ip in presence of cetrorelix; format: functional, organism-based; how it was run: as §6

Compound: COc1ccc(C[C@@H]2NC(=O)[C@H](CO)NC(=O)[C@H](Cc3c[nH]c4ccccc34)NC(=O)[C@H](Cc3cnc[nH]3)NC(=O)[C@@H]3CCCN3C(=O)CCCCCNC(=O)C[C@H](C)NC(=O)[C@@H]3CCCN3C(=O)[C@H](CCCNC(=N)N)NC(=O)[C@H](CC(C)C)NC(=O)[C@@H](CC(C)C)NC2=O)cc1
pIC50 [1]: 5.54
inhibition (HEK293): Dose-dependent effect
remaining at 0.5 h, 0.01 µM [2]: 90%

Compound: CC(C)C[C@@H]1NC(=O)[C@@H](CC(C)C)NC(=O)[C@H](Cc2ccc(O)cc2)NC(=O)[C@H](CO)NC(=O)[C@H](Cc2c[nH]c3ccccc23)NC(=O)[C@H](Cc2cnc[nH]2)NC(=O)[C@@H]2CCCN2C(=O)CCCCCNC(=O)C[C@H](C)NC(=O)[C@@H]2CCCN2C(=O)[C@H](CCCNC(=N)N)NC1=O
pIC50 [1]: 5.31
inhibition (HEK293): Dose-dependent effect
remaining at 0.5 h, 0.01 µM [2]: 72%

Compound: CC(C)C[C@H](NC(=O)CNC(=O)[C@H](Cc1ccc(O)cc1)NC(=O)[C@H](CO)NC(=O)[C@H](Cc1c[nH]c2ccccc12)NC(=O)[C@H](Cc1cnc[nH]1)NC(=O)[C@@H]1CCC(=O)N1)C(=O)N[C@@H](CCCNC(=N)N)C(=O)N1CCC[C@H]1C(=O)NCC(N)=O [GONADORELIN]
inhibition (HEK293): Dose-dependent effect
Stability ([2]; epithelial cell, 0.5 h, 0.01 µM): Unstable

Compound: CC(C)C[C@@H]1NC(=O)[C@@H](CC(C)C)NC(=O)[C@H](Cc2ccc(O)cc2)NC(=O)[C@H](CO)NC(=O)[C@H](Cc2c[nH]c3ccccc23)NC(=O)[C@H](Cc2cnc[nH]2)NC(=O)[C@@H]2CCCN2C(=O)C[C@H](C)NC(=O)[C@@H]2CCCN2C(=O)[C@H](CCCNC(=N)N)NC1=O
recovered at 5 ng/mL [3]: > 90%
Activity (Mus musculus [4]): Active
remaining at 2 h, 0.01 µM [5]: 100%
AUC [6]: 808 ng·h/mL
remaining at 50 ng/mL [7]: > 90%
Stability (Plasma): Stable
k el [8]: 0.000278 s⁻¹
Tmax [9]: 60 min
pIC50 [1]: 6.17
inhibition (HEK293): Dose-dependent effect
remaining at 0.5 h, 0.01 µM [2]: 100%
half-life [10]: 30 min
Cmax [11]: 834 ng/mL
Activity (Mus musculus [12]): inactive
Activity (Mus musculus [13]): 61.1 ng·h/mL

Compound: CCNC(=O)[C@@H]1CCCN1C(=O)[C@H](CCCNC(=N)N)NC(=O)[C@H](CC(C)C)NC(=O)[C@@H](CC(C)C)NC(=O)[C@H](Cc1ccc(O)cc1)NC(=O)[C@H](CO)NC(=O)[C@H](Cc1c[nH]c2ccccc12)NC(=O)[C@H](Cc1c[nH]cn1)NC(=O)[C@@H]1CCC(=O)N1 [LEUPROLIDE]
recovered at 5 ng/mL [3]: > 90%
Activity (Mus musculus [14]): Active
AUC [6]: 138 ng·h/mL
Activity (Mus musculus [15]): inactive
remaining at 50 ng/mL [7]: > 90%
Stability (Plasma): Stable
k el [8]: 0.000278 s⁻¹
pIC50 [1]: 9.12
inhibition (HEK293): Dose-dependent effect
remaining at 0.5 h, 0.01 µM [2]: 3%
half-life [10]: 42 min
Cmax [11]: 190 ng/mL
Activity (Mus musculus [13]): 244.1 ng·h/mL

Continued, in another order:

remaining at 0.5 h, 0.01 µM [2]: 68%
Compound: COc1ccc(C[C@@H]2NC(=O)[C@H](CO)NC(=O)[C@H](Cc3c[nH]c4ccccc34)NC(=O)[C@H](Cc3cnc[nH]3)NC(=O)[C@@H]3CCCN3C(=O)CNC(=O)[C@@H]3CCN3C(=O)[C@H](CCCNC(=N)N)NC(=O)[C@H](CC(C)C)NC(=O)[C@@H](Cc3c[nH]c4ccccc34)NC2=O)cc1
pIC50 [1]: 5.58
inhibition (HEK293): Dose-dependent effect

remaining at 0.5 h, 0.01 µM [2]: 90%
Compound: COc1ccc(C[C@@H]2NC(=O)[C@H](CO)NC(=O)[C@H](Cc3c[nH]c4ccccc34)NC(=O)[C@H](Cc3cnc[nH]3)NC(=O)[C@@H]3CCCN3C(=O)CC(C)NC(=O)[C@@H]3CCN3C(=O)[C@H](CCCNC(=N)N)NC(=O)[C@H](CC(C)C)NC(=O)[C@@H](CC(C)C)NC2=O)cc1 (some centres not stated)
pIC50 [1]: 5.82
inhibition (HEK293): Dose-dependent effect

Reference: ChEMBL document CHEMBL2150946, “Rationally designed cyclic analogues of luteinizing hormone-releasing hormone: enhanced enzymatic stability and biological properties” (Eur J Med Chem, 2012)
